The text below walks through data of paper PMC3137751 (Biochemistry, 2010).

The term stoichiometry N denotes a count of units in the complex or per binding partner.

Substrate in series [1]: O=C(O)C[C@H](C(=O)O)[C@@H](O)C(=O)O
In words: Apparent S0.5 for isocitrate. Format: biochemical. The settings on record: pH 7.4; 24.0 °C.

Series [2] deals with the molecule itself. In words: SEC. (In general: SEC sorts molecules by how far they enter the pores of the column.)
Series [3] concerns the molecule itself. Nature of the series: AUC.
Series [4] concerns the molecule itself. In words: AUC. The source holds these as a separate data set.
Series [5] relates to Yeast NAD+-specific isocitrate dehydrogenase (IDH). Nature of the series: Kinetic analyses: isocitrate saturation velocity curves of purified IDH enzymes. Format: biochemical. As to conditions: for Hill coef. with respect to isocitrate, − AMP: absence of AMP; for Vmax (apparent), + AMP: isocitrate velocity saturation curve; for Vmax (apparent), + AMP / Hill coef. with respect to isocitrate, + AMP: presence of 100 μM AMP. A digest of the protocol: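 His-tagged IDH purified by Ni2+-NTA, stored at −20 °C in elution buffer with 20% glycerol, quantified by A280. Assays at 24 °C used 40 mM Tris-HCl pH 7.4, 4 mM MgCl2 and 0.5 mM NAD+. D-isocitrate was varied 0–5 mM, with or without 100 μM AMP, and NADH formation was followed. Apparent S0.5 and Hill coefficients came from saturation curves, Vmax as maximum velocity per mg, over two independent experiments.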

Numbering of substitutions follows the chain as printed. Names may count otherwise.

B1: IDH1/IDH2 (Saccharomyces cerevisiae S288C) (protein)
chain 1: ATAAQAERTLPKKYGGRFTVTLIPGDGVGKEITDSVRTIFEAENIPIDWETINIKQTDHKEGVYEAVESLKRNKIGLKGLWHTPADQTGHGSLNVALRKQLDIYANVALFKSLKGVKTRIPDIDLIVIRENTEGEFSGLEHESVPGVVESLKVMTRPKTERIARFAFDFAKKYNRKSVTAVHKANIMKLGDGLFRNIITEIGQKEYPDIDVSSIIVDNASMQAVAKPHQFDVLVTPSMYGTILGNIGAALIGGPGLVAGANFGRDYAVFEPGSRHVGLDIKGQNVANPTAMILSSTLMLNHLGLNEYATRISKAVHETIAEGKHTTRDIGGSSSTTDFTNEIINKLSTM
chain 2: ATVKQPSIGRYTGKPNPSTGKYTVSFIEGDGIGPEISKSVKKIFSAANVPIEWESCDVSPIFVNGLTTIPDPAVQSITKNLVALKGPLATPIGKGHRSLNLTLRKTFGLFANVRPAKSIEGFKTTYENVDLVLIRENTEGEYSGIEHIVCPGVVQSIKLITRDASERVIRYAFEYARAIGRPRVIVVHKSTIQRLADGLFVNVAKELSKEYPDLTLETELIDNSVLKVVTNPSAYTDAVSVCPNLYGDILSDLNSGLSAGSLGLTPSANIGHKISIFEAVHGSAPDIAGQDKANPTALLLSSVMMLNHMGLTNHADQIQNAVLSTIASGPENRTGDLAGTATTSSFTEAVIKRL
As to B1, the K0.5 in series [1] is listed as 0.53/0.10 (±0.10/0) mM.

B2: truncated ^-5IDH1/IDH2 enzyme (complex, yeast)
chain 1: AERTLPKKYGGRFTVTLIPGDGVGKEITDSVRTIFEAENIPIDWETINIKQTDHKEGVYEAVESLKRNKIGLKGLWHTPADQTGHGSLNVALRKQLDIYANVALFKSLKGVKTRIPDIDLIVIRENTEGEFSGLEHESVPGVVESLKVMTRPKTERIARFAFDFAKKYNRKSVTAVHKANIMKLGDGLFRNIITEIGQKEYPDIDVSSIIVDNASMQAVAKPHQFDVLVTPSMYGTILGNIGAALIGGPGLVAGANFGRDYAVFEPGSRHVGLDIKGQNVANPTAMILSSTLMLNHLGLNEYATRISKAVHETIAEGKHTTRDIGGSSSTTDFTNEIINKLSTM
chain 2: B1 chain 2
Turning to B2, the “stoichiometry N” value in series [2] worked out at 8. In series [1], the K0.5 is listed as 0.52/0.11 (±0.04/0.01) mM.

B3: IDH1^G15D/IDH2 enzyme (complex, yeast)
chain 1: B1 chain 1 with G15D
chain 2: B1 chain 2
Regarding B3, the “stoichiometry N” value in series [3] is 4. Further, the K0.5 in series [1] is reported as 0.60/0.13 (±0.13/0.01) mM.

B4: ^-5IDH1^D168A/IDH2 enzyme (complex, yeast)
chain 1: B2 chain 1 with D163A
chain 2: B1 chain 2
With B4, the “stoichiometry N” value in series [4] turned out to be 8.

B5: ^-5IDH1^G15A/IDH2 enzyme (complex, yeast)
chain 1: B2 chain 1 with G10A
chain 2: B1 chain 2
Regarding B5, the “stoichiometry N” value in series [3] is > 4.

B6: wild-type IDH1/IDH2 enzyme (yeast NAD+-specific isocitrate dehydrogenase) (complex)
chain 1: B1 chain 1
chain 2: B1 chain 2
Take B6: the “stoichiometry N” value in series [4] stood at 8.

B7: ^-5IDH1^D168K/IDH2 (Saccharomyces cerevisiae S288C; D179K) (protein)
chain 1: B2 chain 1 with D163K
chain 2: B1 chain 2
Consider B7, for which, in series [1], the K0.5 is on record as 0.61/0.13 (±0.13/0.04) mM.

B8: ^-5IDH1^G15D/IDH2: truncated -5 IDH1 with G15D replacement plus IDH2; tetrameric (protein)
chain 1: B2 chain 1 with G10D
chain 2: B1 chain 2
modifications: left off: histidine tag, C-terminal, kept
Regarding B8, in series [5], the “Hill coef. with respect to isocitrate, − AMP” value worked out at 2.2; the “Vmax (apparent), + AMP” value is on record as 15.4 units/mg; the “Hill coef. with respect to isocitrate, + AMP” value was found to be 2.0; the “reduction in apparent Vmax relative to ^-5IDH1/IDH2” value is listed as ~ 50%.

B9: ^-5IDH1^G15D/IDH2 enzyme (complex, yeast)
chain 1: B2 chain 1 with G10D
chain 2: B1 chain 2
B9: the “stoichiometry N” value in series [2] turned out to be 4. For the same molecule, the K0.5 in series [1] is on record as 0.64/0.14 (±0.03/0.04) mM.

B10: ^-5IDH1^D168K/IDH2: truncated -5 IDH1 with D168K replacement plus IDH2; tetrameric (protein)
chain 1: B2 chain 1 with D163K
chain 2: B1 chain 2
modifications: left off: histidine tag, C-terminal, kept
On to B10, for which, in series [5], the “Hill coef. with respect to isocitrate, − AMP” value is given as 2.2; the “Vmax (apparent), + AMP” value came out at 15.3 units/mg; the “Hill coef. with respect to isocitrate, + AMP” value was 2.0; the “reduction in apparent Vmax relative to ^-5IDH1/IDH2” value is on record as ~ 50%.

B11: ^-5IDH1/IDH2: IDH with five residues truncated from the amino terminus of IDH1; octameric (protein)
chain 1: B2 chain 1
chain 2: B1 chain 2
modifications: left off: histidine tag, C-terminal, kept
In the case of B11, in series [5], the “Hill coef. with respect to isocitrate, − AMP” value was 3.1; the “Vmax (apparent), + AMP” value is reported as 30.3 units/mg; the “Hill coef. with respect to isocitrate, + AMP” value turned out to be 3.5.

B12: IDH1^G15D/IDH2: full-length IDH1 with G15D substitution plus IDH2; stable tetramer (protein)
chain 1: B1 chain 1 with G15D
chain 2: B1 chain 2
modifications: left off: histidine tag, C-terminal, kept
In the case of B12, in series [5], the “Hill coef. with respect to isocitrate, − AMP” value is listed as 2.3; the “Vmax (apparent), + AMP” value was 21.9 units/mg; the “Hill coef. with respect to isocitrate, + AMP” value amounted to 2.0. The “reduction in apparent Vmax relative to IDH1/IDH2 (wild-type)” value in series [5] (relative to IDH1/IDH2) was ~ 38%.
